The inhibition is the change of the read-out against control, counted positive when it falls.

Consider nine compounds from ChEMBL document CHEMBL1159051, “Synthesis and biological evaluation of oxadiazole derivatives as inhibitors of soluble guanylyl cyclase” (Bioorg Med Chem, 2010).

Calls of active or inactive are those of the source. The calls are words filed in the database; no cut-off is given here.

The species entered for assay [1] is Rattus norvegicus. The experiment in a line: Inhibition of soluble guanylyl cyclase in rat aortic smooth muscle cells assessed as inhibition of SNP-stimulated cGMP formation at 0.1 uM by immunoassay. The procedure, abridged: (§1)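 Rat aortic smooth muscle cells were grown in high-glucose DMEM with 10% foetal calf serum plus penicillin/streptomycin, and passages 3–4 were used at confluence. Cells were pretreated with IBMX (1 mM, 5 min) to block phosphodiesterase, then exposed to compound for 20 min with IBMX still present. They were then stimulated with SNP for 15 min, and cGMP was measured by enzyme immunoassay.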

The species named for assay [2] is Rattus norvegicus. The experiment in a line: Inhibition of soluble guanylyl cyclase in rat aortic smooth muscle cells assessed as inhibition of SNP-stimulated cGMP formation at 10 uM by immunoassay. The procedure, abridged:
as §1

Assay [3] is filed under the species Rattus norvegicus. Kind of assay: Inhibition of soluble guanylyl cyclase in rat aortic smooth muscle cells assessed as inhibition of SNP-stimulated cGMP formation by immunoassay. The method, boiled down: as §1

For `O=c1onc2n1-c1ncccc1OC2`, the inhibition result in the assay listed under Rattus norvegicus [1] and in the assay filed under Rattus norvegicus [2] was “Active” in each case.
As to `O=c1onc2n1-c1cc(-c3cccc(C(F)(F)F)c3)ccc1OC2`, the inhibition result in the assay listed under Rattus norvegicus [1] and in the assay listed under Rattus norvegicus [2] was “Active” throughout.
Turning to `O=c1c2ccccc2nc2n1-c1cc(Br)ccc1OC2`, the inhibition entry in the assay listed under Rattus norvegicus [3] was “inactive”.
Still for that read-out and setting: the same measure for `O=c1[nH]nc2n1-c1cc(Br)ccc1OC2`: “inactive”.
`O=c1onc2cnc3ccccc3n12`: the results for the inhibition result in the assay filed under Rattus norvegicus [3] and in the assay listed under Rattus norvegicus [1] were “Dose-dependent effect” and 85%, respectively. In addition, in the assay listed under Rattus norvegicus [2], the inhibition entry was “Active”.
Turning to `O=C1c2ccccc2-n2c(noc2=O)[C@@H]2CCCN12`, in the assay filed under Rattus norvegicus [3], the inhibition result was “inactive”.
Take `COc1ccc(-c2ccc3c(c2)-n2c(noc2=O)CO3)cc1`: the inhibition entry in the assay filed under Rattus norvegicus [1] and in the assay listed under Rattus norvegicus [2] was “Active” in each case.
As to `O=c1c2ccccc2nc2n1-c1ccccc1OC2`, the inhibition entry in the assay listed under Rattus norvegicus [3] is “inactive”.
On to `O=c1c2ccc(Cl)cc2nc2n1-c1ccccc1OC2`, for which the inhibition entry in the assay filed under Rattus norvegicus [1] and in the assay filed under Rattus norvegicus [2] was “Active” each time.
